Experimental data taken from ChEMBL document CHEMBL1150579, “Anti-lipid-peroxidative principles from Tournefortia sarmentosa” (J Nat Prod, 2002).
pIC50: −log10 of the molar value.

Key:
[1] = Antioxidant activity against Cu2+-induced lipid peroxidation in human plasma LDL preincubated for 1 hr before Cu2+ challenge relative to probucol; format: functional, cell-free
In short: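 Same Cu2+-induced human LDL assay as above, with 1 h compound preincubation, 10 µM CuSO4 for 2 h at 37 °C, and conjugated dienes read at 232 nm. Probucol (10 µM, in 10% ethanol) was the positive control, with its potency set at 1.0. Relative potency = IC50(probucol)/IC50(compound).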

[2] = Antioxidant activity against Cu2+-induced lipid peroxidation in human plasma LDL preincubated for 1 hr before Cu2+ challenge; format: functional, cell-free
In short: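 LDL from fasting plasma of healthy adult men not taking vitamin supplements. LDL was preincubated with compound at 37 °C for 1 h. Oxidation was started with CuSO4 (final 10 µM) and run for 2 h at 37 °C, shaken at 120 rpm. Conjugated dienes in the supernatant were read at 232 nm. IC50 is the concentration giving 50% inhibition of diene formation, taken from concentration curves.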

pIC50 [2] | SMILES | Activity [1]
6.23 | O=C(/C=C/c1ccc(O)c(O)c1/C=C/c1ccc(O)c(O)c1)O[C@H](Cc1ccc(O)c(O)c1)C(=O)O [SALVIANOLIC ACID A] | 7.3
5.26 | O=C(O)/C=C/c1ccc(O)c(O)c1/C=C/c1ccc(O)c(O)c1 [SALVIANOLIC ACID F] | 0.8
5.37 | CC(C)(Sc1cc(C(C)(C)C)c(O)c(C(C)(C)C)c1)Sc1cc(C(C)(C)C)c(O)c(C(C)(C)C)c1 [PROBUCOL] | –
5.32 | O=C(O)/C=C/c1ccc(O)c2oc(-c3ccc(O)c(O)c3)cc12 [TOURNEFOLIC ACID A] | 1.1
5.74 | O=C(/C=C/c1ccc(O)c(O)c1)O[C@H](Cc1ccc(O)c(O)c1)C(=O)O [ROSMARINIC ACID] | 2.2
6.29 | CCOC(=O)/C=C/c1ccc(O)c2c1C=Cc1cc(O)c(O)cc1O2 [TOURNEFOLIC ACID B ETHYL ESTER] | 8.6
5.57 | O=C(/C=C/c1ccc(O)c2c1C=Cc1cc(O)c(O)cc1O2)O[C@H](Cc1ccc(O)c(O)c1)C(=O)O [ISOSALVIANOLIC ACID C] | 1.6
5.63 | O=C(O)/C=C/c1ccc(O)c2c1C=Cc1cc(O)c(O)cc1O2 [TOURNEFOLIC ACID B] | 1.9
6.00 | O=C(/C=C/c1ccc(O)c2c1[C@H](C(=O)O)[C@@H](c1ccc(O)c(O)c1)O2)O[C@H](Cc1ccc(O)c(O)c1)C(=O)O [LITHOSPERMIC ACID] | 4.3
5.33 | O=Cc1ccc(O)c2oc(-c3ccc(O)c(O)c3)cc12 [TOURNEFOLAL] | 1.09
